High-throughput results from PubChem BioAssay.
Compounds with a hit are over-represented: about 2.3% of the library has one in this group of screens.
TRPC4 PAM = TRPC4 (mouse) allosteric potentiation; Q9QUQ5; actives 0.42% (n = 310,000); B-score at 10 µM; HEK293 TRPC4beta/mu-opioid, DAMGO EC20, Fluo-4 Ca2+ flux; active compounds read high; AID 2227;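 active = B-score of calcium response area above 5 SD of library B-scores, with initial fluorescence ratio within 5 SD of library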;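 also: B-score of integrated fluorescence ratio over time as area under calcium response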
TRPC4 act = activators of mouse TRPC4 channel; B-score at 10 µM; actives 0.49% (n = 310,000); HEK293 TRPC4beta/mu-opioid, Fluo4 calcium fluorescence; active compounds read high;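 active = B-score above 5 SD of library B-scores, and initial fluorescence ratio not above library mean plus 5 SD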;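 also: positive B-score marks a calcium rise read as TRPC4 activation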
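Assay system – TRPC4beta and mu-opioid receptor HEK293 stable cells · Measured by – Fluo4 fluorescence, kinetic · Schedule – dye loading 45 min room temperature, 110 s kinetic read · Read-out – B-scored integrated calcium fluorescence ratio · Controls – buffer and maximal DAMGO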
TRPC4 block = inhibitors of mouse TRPC4 channel; Q9QUQ5; HEK293 TRPC4beta/mu-opioid, DAMGO-evoked Fluo4 calcium flux; active compounds read low; B-score at 10 µM; actives 0.39% (n = 300,000); AID 2247;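 active = B-score over 3 SD under the library average, no early fluorescence shift, positive overall ratio signal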
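Assay system: TRPC4beta/mu-opioid receptor HEK293 cell line; compound dosing: single concentration per test compound; detection: Fluo4 Ca2+ flux fluorescence; evaluation: per-well B score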
TRPC6 act = mouse TRPC6 channel activation. B-score at 10 µM. actives 0.13% (n = 310,000). HEK293-TRPC6 membrane potential dye fluorescence; active compounds read high;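 active = B-score of the integrated fluorescence ratio above library mean plus 3 SD, and starting fluorescence ratio within library mean plus 5 SD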;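 also: higher score means more depolarization so channel activation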
Target sequence (Q61143 whole entry, looked up): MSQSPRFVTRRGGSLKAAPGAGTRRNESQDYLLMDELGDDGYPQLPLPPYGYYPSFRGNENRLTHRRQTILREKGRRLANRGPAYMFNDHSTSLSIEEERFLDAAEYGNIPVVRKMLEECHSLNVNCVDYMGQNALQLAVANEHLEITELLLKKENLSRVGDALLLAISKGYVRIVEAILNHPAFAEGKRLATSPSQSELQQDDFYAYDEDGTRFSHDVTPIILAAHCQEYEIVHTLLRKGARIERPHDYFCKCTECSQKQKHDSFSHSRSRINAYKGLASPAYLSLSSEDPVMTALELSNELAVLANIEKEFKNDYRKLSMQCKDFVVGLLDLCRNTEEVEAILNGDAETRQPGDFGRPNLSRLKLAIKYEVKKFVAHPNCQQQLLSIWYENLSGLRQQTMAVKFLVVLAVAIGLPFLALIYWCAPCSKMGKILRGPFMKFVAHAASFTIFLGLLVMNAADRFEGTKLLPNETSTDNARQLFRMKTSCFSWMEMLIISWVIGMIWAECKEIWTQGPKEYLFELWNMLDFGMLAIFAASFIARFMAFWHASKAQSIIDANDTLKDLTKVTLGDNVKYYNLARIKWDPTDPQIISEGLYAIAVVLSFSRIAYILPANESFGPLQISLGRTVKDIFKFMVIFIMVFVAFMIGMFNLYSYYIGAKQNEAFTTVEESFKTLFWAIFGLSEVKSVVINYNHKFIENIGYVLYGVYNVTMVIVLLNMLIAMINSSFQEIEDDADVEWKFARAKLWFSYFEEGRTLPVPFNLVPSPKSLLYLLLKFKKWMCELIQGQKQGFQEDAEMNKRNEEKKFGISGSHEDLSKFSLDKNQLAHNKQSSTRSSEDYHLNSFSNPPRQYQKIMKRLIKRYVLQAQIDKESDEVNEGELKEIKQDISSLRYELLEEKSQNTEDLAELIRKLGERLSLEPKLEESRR
TRPC6 inhibitor = mouse TRPC6 channel inhibition | Q61143 | HEK293-TRPC6, membrane potential dye, ACh-evoked depolarization; active compounds read low | B-score at 10 µM | actives 1.1% (n = 310,000) | AID 2553;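 active = B-score under library mean minus 3 SD, initial fluorescence not abnormally high, positive integrated signal ratio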;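 also: B-score derived from integrated fluorescence ratio over the kinetic read; more negative B-score means stronger inhibition of depolarization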
TRPC4 spec 2 = second selectivity test of TRPC6 inhibitors: effect on mouse TRPC4. shares compounds with TRPC6 inhibitor. HEK293 TRPC4/MOR, membrane potential dye fluorescence; channel activated by saturating DAMGO dose. inhibition, % at 10 µM. actives 42% (n = 920). AID 2776;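 active = compounds whose fluorescence signal differed from control wells by over 3 SD, either direction, in both duplicate plates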
TRPC4 spec = selectivity of TRPC6 inhibitors: effect on mouse TRPC4; shares compounds with TRPC6 inhibitor; HEK293 TRPC4/mu-opioid, membrane potential fluorescence; activity change, negative = inhibition, % at 10 µM; actives 61% (n = 920); AID 2777;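 active = rise or fall in signal beyond 3 SD of buffer-only wells in both replicate plates, either sign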;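 also: integrated kinetic ratio of fluorescence range over baseline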
HEK293 MPD ctr 2-1 = second counter-screen for TRPC6 inhibitors: parental HEK293 cells | shares compounds with TRPC6 inhibitor | parental HEK293 membrane potential dye fluorescence; maximal acetylcholine challenge after compound addition | signal change vs control, % at 10 µM | actives 31% (n = 920) | AID 2779;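 active = membrane potential signal moving either way by over 3 SD of the maximum-effect control, in both duplicate plates, meaning non-specific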
HEK293 MPD ctr-1 = checks TRPC6 inhibitor effects in parental HEK293 cells. shares compounds with TRPC6 inhibitor. parental HEK293 membrane potential dye fluorescence. membrane potential signal change, % at 10 µM. actives 60% (n = 920);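 active = membrane potential signal shifting up or down by more than 3 SD of buffer-only wells, on both duplicate plates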
HEK293 MPD ctr-2 = checks TRPC6 modulator effects in parental HEK293 cells | actives 51% (n = 2,400) | shares compounds with TRPC6 inhibitor | membrane potential dye fluorescence | membrane potential signal change, % at 10 µM;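 active = membrane potential signal moves up or down beyond 5 SD from buffer-only wells, on both duplicate plates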
HEK293 MPD ctr 2-2 = parental HEK293 nonspecific activity of TRPC6 modulators, second screen. actives 14% (n = 2,400). shares compounds with TRPC6 inhibitor. membrane potential dye fluorescence; after compound, maximal acetylcholine stimulation. inhibition, % at 10 µM. AID 488926;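 active = membrane potential signal drops by more than 5 SD from the mean control signal, in both duplicate plates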;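 also: plate controls were acetylcholine ECmax control wells for no effect and buffer only wells for full effect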
TRPC4 ctr mod = selectivity of TRPC6 modulators against mouse TRPC4; shares compounds with TRPC6 inhibitor; actives 69% (n = 2,400); HEK293 TRPC4/mu-opioid, membrane potential fluorescence; percent change from control (negative = decrease, positive = increase), % at 10 µM;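 active = membrane potential signal moved up or down beyond 5 SD of buffer control wells, in both duplicate plates, actives on both sides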;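 also: plate controls were assay buffer wells for no effect and DAMGO maximal-effect wells for full effect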
TRPC4 ctr inh 2 = second check of whether TRPC6 modulators also affect mouse TRPC4; shares compounds with TRPC6 inhibitor; HEK293 TRPC4/mu-opioid, membrane potential dye fluorescence; stimulated with maximal-effect DAMGO; inhibition, % at 10 µM; actives 55% (n = 2,400); AID 488928;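 active = drop in membrane potential signal beyond 5 SD of the control wells in both duplicate plates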;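 also: TRPC4 counter screen for TRPC6 hits run under conditions tuned for TRPC6 not TRPC4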
TRPC6 inh conf = mouse TRPC6 inhibitor confirmation. shares compounds with TRPC6 inhibitor. HEK293-TRPC6, membrane potential dye, ACh-evoked depolarization. inhibition, % at 10 µM. actives 43% (n = 3,300). AID 488960;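 active = fluorescence ratio falls more than 5 SD below the full-stimulation control mean, in both duplicate runs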;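 also: integrated fluorescence ratio of peak minus minimum over baseline after agonist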
TRPC6 act conf = mouse TRPC6 activator confirmation; actives 11% (n = 2,800); HEK293-TRPC6 membrane potential dye fluorescence, FDSS; AID 488961; activation, % at 10 µM; shares compounds with TRPC6 inhibitor;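 active = ratio signal rise beyond 5 SD above unstimulated control wells' mean, seen in both duplicate runs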;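 also: plate controls were buffer EC0 wells for no effect and acetylcholine ECmax response for full effect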
The depositor's hits bear a star; i = inactive; · = no result shown.

SMILES	TRPC4 PAM	TRPC4 act	TRPC4 block	TRPC6 act	TRPC6 inhibitor	HEK293 MPD ctr-2	HEK293 MPD ctr 2-2	TRPC4 ctr mod	TRPC4 ctr inh 2	TRPC6 inh conf	TRPC6 act conf	others
C/C(=N\Nc1nc2ccccc2[nH]1)c1ccc(Cl)s1	i	i	i	i	i	·	·	·	·	·	·
O=C(CC(c1ccccc1)c1ccccc1O)N1CCCCC1 (stereo unspecified)	i	i	i	i	-6.35*	i	i	i	i	i	·
CN1CCN(CC(O)(c2ccc(Cl)cc2)c2ccc(Cl)cc2)CC1	i	i	i	i	-7.26*	·	·	·	·	i	i	TRPC4 spec 2=i;TRPC4 spec=4.3%*;HEK293 MPD ctr 2-1=i;HEK293 MPD ctr-1=1.8%*
Cc1ccc(S(=O)(=O)n2c(N)nc3ccccc32)cc1	i	i	i	i	-8.44*	·	·	·	·	63.5%*	i	TRPC4 spec 2=i;TRPC4 spec=i;HEK293 MPD ctr 2-1=38.0%*;HEK293 MPD ctr-1=i
Cc1[nH]c2ccccc2c1/C=C/c1nc2ccccc2c(=O)n1-c1ccc([N+](=O)[O-])cc1	i	i	i	i	i	·	·	·	·	·	·
CC(C)COc1ccc(Br)cc1CNC(C)(C)C	i	i	i	i	-8.84*	584.0%*	120.0%*	127.5%*	83.0%*	105.5%*	·
Cc1ccc(C(=O)N(Cc2cccs2)C2CCS(=O)(=O)C2)cc1 (stereo unspecified)	i	i	i	i	i	·	·	·	·	·	·
CCCC(=O)N1CCCC(c2nc(-c3cccc(OC)c3)no2)C1 (stereo unspecified)	i	i	i	i	i	·	·	·	·	·	·
Cc1ccc(NC(=O)CN(C)C(=O)Cn2ccsc2=N)cc1	i	i	i	i	i	·	·	·	·	·	·
CCCCN(C)CCCNC(=O)CS(=O)Cc1nc(-c2ccc(OC)c(OC)c2)oc1C (stereo unspecified)	i	i	i	i	i	·	·	·	·	·	·
CCN(CC)CCCNc1nc2cc(OC)c(OC)cc2c2nc(-c3cccnc3)nn12	i	i	i	i	-7.97*	·	·	·	·	76.7%*	i	TRPC4 spec 2=65.0%*;TRPC4 spec=-29.5%*;HEK293 MPD ctr 2-1=-68.5%*;HEK293 MPD ctr-1=-446.0%*
COc1ccc(CC(=O)Nc2cc(Cl)ccc2N2CCCC2)cc1	i	i	i	i	i	·	·	·	·	·	·
CC(=O)c1cccc(Nc2cc(C)nc3c(C)cccc23)c1	i	i	i	i	-5.39*	-122.5%*	57.0%*	-26.0%*	52.5%*	52.5%*	i
Cc1ccc(C(=O)Nn2cnc3scc(-c4cccs4)c3c2=O)c(O)c1	i	i	i	i	i	·	·	·	·	·	·
c1ccc(Cn2c(CNc3nc4ccccc4n3CCN3CCCCC3)nc3ccccc32)cc1	i	i	i	i	-6.65*	·	·	·	·	i	i	TRPC4 spec 2=59.0%*;TRPC4 spec=11.1%*;HEK293 MPD ctr 2-1=284.5%*;HEK293 MPD ctr-1=6.9%*
Nc1ccccc1Nc1cc(-c2ccccc2)nn1-c1cccc(Cl)c1	i	i	i	i	-5.59*	i	i	i	29.5%*	i	i
COc1ccc(-n2c(-c3ccc(Cl)cc3)c[n+]3c2CCc2ccccc2-3)cc1	i	i	i	i	-5.1*	-123.0%*	i	-17.0%*	42.5%*	i	i
CSc1ccc(/C=N/n2c(C)nc3ccccc3c2=O)cc1	i	i	i	i	i	·	·	·	·	·	·
CC(=O)[C@@]1(O)C(C)CC2C3C=C(C)C4=Cc5c(cnn5-c5ccccc5)C[C@]4(C)C3C(O)C[C@@]21C (stereo partly specified)	i	i	i	i	-6.44*	i	i	i	i	i	·
Cc1cccc2c1Sc1ccc(Cl)cc1CC2N1CCNCC1 (stereo unspecified)	i	i	i	i	-5.12*	i	i	i	61.0%*	43.0%*	i
O=C(NC(Nc1ccc(F)cc1)(C(F)(F)F)C(F)(F)F)c1cccnc1	i	i	i	i	i	·	·	·	·	·	·
COc1ccc(C(C(=O)NC2CCCC2)N(C(=O)c2csnn2)C2CCCC2)cc1 (stereo unspecified)	i	i	i	i	-6.31*	i	i	18.0%*	i	i	·
CCOC(=O)c1nc2cc3n(c(C)c-2c1C)C(C)C(CC)=C3C (stereo unspecified)	i	i	i	i	-6.54*	157.5%*	173.5%*	24.0%*	34.0%*	52.0%*	i
COc1cc(/C=C2/C(=O)N(c3cccc(Br)c3)N=C2C)cc(OC)c1O	i	i	i	i	-5.39*	i	i	-26.5%*	72.5%*	53.0%*	i
COc1cccc(CNCCc2c[nH]c3ccccc23)c1OCc1ccccc1	i	i	i	i	i	·	·	·	·	·	·
C=CCn1c(=N)c(C(=O)NCCCOC)cc2c(=O)n3cc(C)ccc3nc21	i	i	i	i	-7.53*	·	·	·	·	i	i	TRPC4 spec 2=i;TRPC4 spec=2.7%*;HEK293 MPD ctr 2-1=-54.0%*;HEK293 MPD ctr-1=4.9%*
Cc1ccc2nc(-c3ccc(N)cc3)sc2c1	i	i	i	i	i	·	·	·	·	·	·
Cc1ccc2nc3c(cc(C(=O)NC4CCCC4)c(=N)n3C3CCCCC3)c(=O)n2c1	i	i	i	i	-6.43*	-185.5%*	i	-31.5%*	43.0%*	57.5%*	i
